Assay results from ChEMBL document CHEMBL4152363, “Andrographolide derivative as STAT3 inhibitor that protects acute liver damage in mice” (Bioorg Med Chem, 2018).
pEC50: −log10 of the molar value. Active and inactive are the calls of the source. No cut-off for these calls is given here.

Columns and labels:
[1] = target: T1, Signal transducer and activator of transcription 3 (Homo sapiens, UniProt P40763); assay: Inhibition of IL-6 stimulated STAT3 activation in human AD293 cells incubated with IL-6 for 16 hrs followed by compound addition measured after 6 hrs by luciferase reporter gene assay; assay type: cell-based
Method in brief: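 AD-293 cells stimulated with 2.5 μg/mL IL-6; compound treatment 6 h; luciferase activity read from cell extracts; EC50 derived.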

[2] = target: T1, Signal transducer and activator of transcription 3; assay: Inhibition of […] activation in human AD293 cells incubated […] for 16 hrs followed by compound addition measured after 4 hrs by luciferase reporter gene assay; assay type: cell-based
[3] = target: T1, Signal transducer and activator of transcription 3; assay: Inhibition of IFNgamma-stimulated STAT3 activation in human HeLa cells incubated with IFNgamma for 16 hrs followed by compound addition measured after 24 hrs by luciferase reporter gene assay; assay type: cell-based
Method in brief: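 AD-293 or HeLa cells in DMEM/10% FBS stimulated with 20 pg/mL IFN-γ; compound treatment 24 h; luciferase activity measured in cell extracts; EC50 derived.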

[4] = target: T1, Signal transducer and activator of transcription 3; assay: Inhibition of […] activation in human HeLa cells incubated […] for 16 hrs followed by compound addition measured after 4 hrs by luciferase reporter gene assay; assay type: cell-based
Method in brief: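 NF-κB pathway in AD-293 or HeLa cells stimulated with 50 ng/mL TNF-α; compound treatment 4 h; luciferase activity read from cell extracts; EC50 derived.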

[5] = target: T1, Signal transducer and activator of transcription 3; assay: Inhibition of IFNgamma-stimulated STAT3 phosphorylation at Tyr705 residues in human AD293 cell lysates incubated with IFNgamma followed by compound addition at 10 uM by Western blot analysis
Method in brief: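 AD-293 cells treated with 1 μg/mL IFN-γ alone or with compounds at 10 μM; phospho- and total STAT1 and STAT3 assessed by western blot; representative of at least three independent experiments.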

[6] = target: T1, Signal transducer and activator of transcription 3; assay: Inhibition of IFNgamma-stimulated GFP/FLAG-tagged STAT3 dimerization in human AD293 cells at 10 uM incubated for 6 hrs by Western blot analysis; assay type: cell-based
Method in brief: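 AD-293 cells co-transfected 48 h with GFP- and FLAG-tagged STAT3 plasmids, then IFN-γ with or without compound for 6 h; 100 μg lysate (RIPA) immunoprecipitated with anti-FLAG and protein G beads; blots probed for GFP and FLAG, chemiluminescent detection.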

Mus musculus [7] = assay: Toxicity in Balb/c mouse assessed as change in body weight at 30 mg/kg, po qd for 7 days; assay type: organism-based; details: in vivo, 168 h
Method in brief: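 Male BalB/C mice (20–25 g, 6–8 weeks, 1-week acclimation) dosed orally 30 mg/kg once daily 7 days, then subcutaneous CCl4 (40% in olive oil, 10 ml/kg); body weight tracked during treatment; S.E.M.; two independent experiments, n=5.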

Mus musculus [8] = assay: Hepatoprotective activity against CCL4-induced acute liver damage in Balb/c mouse assessed as decrease in hepatic damage at 30 mg/kg, po qd for 7 days measured after 16 hrs post CCL4 challenge by hematoxylin-eosin staining based light microscopy; assay type: functional, organism-based
Method in brief: (§1)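 Male BalB/C mice given oral 30 mg/kg daily for 7 days, then sc CCl4 (40% in olive oil, 10 ml/kg); sacrificed 16 h later; livers fixed in 10% formaldehyde, paraffin sections stained with H&E or Masson's trichrome, light microscopy, ≥3 sections per liver; n=5, two experiments.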

Mus musculus [9] = assay: Hepatoprotective activity against CCL4-induced acute liver damage in Balb/c mouse assessed as increase in number of Ki67 positive cells at 30 mg/kg, po qd for 7 days measured after 16 hrs post CCL4 challenge by hematoxylin staining based immunohistochemistry method; assay type: functional, organism-based
Method in brief: (§2)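 Liver sections from mice dosed orally 30 mg/kg daily 7 days then sc CCl4, killed 16 h after; H2O2 block, goat serum/BSA/gelatin blocking 1 h RT, primary antibody (α-SMA, Ki67, PCNA or STAT3) 4 °C overnight, HRP secondary, DAB, hematoxylin counterstain; >30 fields at 400× quantified; n=5.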

Mus musculus [10] = assay: Antifibrotic activity in CCL4-induced acute liver damage Balb/c mouse model assessed as decrease in collagen deposition in liver at 30 mg/kg, po qd for 7 days measured after 16 hrs post CCL4 challenge by masson trichome staining based assay; assay type: functional, organism-based; method in brief: as §1
Mus musculus [11] = assay: Antifibrotic activity in CCL4-induced acute liver damage Balb/c mouse model assessed as decrease in alpha-SMA expression in areas surrounding blood vessels at 30 mg/kg, po qd for 7 days measured after 16 hrs post CCL4 challenge by masson trichome staining based assay; assay type: functional, organism-based; details: in the assay text read “immunohistochemistry” for “masson trichome staining based assay”; method in brief: as §2
Mus musculus [12] = assay: Reduction in MMP9 mRNA expression level in CCL4-induced acute liver damage in Balb/c mouse at 30 mg/kg, po qd for 7 days measured after 16 hrs post CCL4 challenge by qRT-PCR method; assay type: functional, organism-based
Method in brief: (§3)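 Mice given 30 mg/kg orally once daily 7 days before sc CCl4 (40% in olive oil, 10 ml/kg); livers harvested 16 h later, PBS-washed, stored at −70 °C for RNA extraction and transcript quantification; n=5, two independent experiments.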

Mus musculus [13] = assay: Reduction in Col1a1 mRNA expression level in CCL4-induced acute liver damage in Balb/c mouse at 30 mg/kg, po qd for 7 days measured after 16 hrs post CCL4 challenge by qRT-PCR method; assay type: functional, organism-based; method in brief: as §3
Mus musculus [14] = assay: Reduction in Col3a1 mRNA expression level in CCL4-induced acute liver damage in Balb/c mouse at 30 mg/kg, po qd for 7 days measured after 16 hrs post CCL4 challenge by qRT-PCR method; assay type: functional, organism-based; method in brief: as §3
Mus musculus [15] = assay: In vivo inhibition of STAT3 expression level in CCL4-induced acute liver damage in Balb/c mouse assessed as decrease in nuclear STAT3 phosphorylation at 30 mg/kg, po qd for 7 days measured after 16 hrs post CCL4 challenge by hematoxylin staining based immunohistochemistry method; assay type: functional, organism-based; method in brief: as §2
Mus musculus [16] = assay: Antiinflammatory activity in CCL4-induced acute liver damage Balb/c mouse model assessed as decrease in serum TGF-beta levels at 30 mg/kg, po qd for 7 days measured after 16 hrs post CCL4 challenge; assay type: functional, organism-based
Method in brief: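 BalB/C males dosed orally 30 mg/kg daily for 7 days, then sc CCl4 (40% in olive oil, 10 ml/kg); serum collected 16 h post-CCl4 after CO2 anaesthesia, stored at −70 °C until IL-6, MCP-1 or TGF-β analysis; n=5.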

Mus musculus [17] = assay: Reduction in SMAD2 mRNA expression level in liver of CCL4-induced acute liver damage in Balb/c mouse at 30 mg/kg, po qd for 7 days measured after 16 hrs post CCL4 challenge by qRT-PCR method; assay type: functional, organism-based; method in brief: as §3
Mus musculus [18] = assay: Reduction in SMAD3 mRNA expression level in liver of CCL4-induced acute liver damage in Balb/c mouse at 30 mg/kg, po qd for 7 days measured after 16 hrs post CCL4 challenge by qRT-PCR method; assay type: functional, organism-based; method in brief: as §3
Mus musculus [19] = assay: Reduction in SMAD4 mRNA expression level in liver of CCL4-induced acute liver damage in Balb/c mouse at 30 mg/kg, po qd for 7 days measured after 16 hrs post CCL4 challenge by qRT-PCR method; assay type: functional, organism-based; method in brief: as §3

T1 sequence (P40763 whole entry): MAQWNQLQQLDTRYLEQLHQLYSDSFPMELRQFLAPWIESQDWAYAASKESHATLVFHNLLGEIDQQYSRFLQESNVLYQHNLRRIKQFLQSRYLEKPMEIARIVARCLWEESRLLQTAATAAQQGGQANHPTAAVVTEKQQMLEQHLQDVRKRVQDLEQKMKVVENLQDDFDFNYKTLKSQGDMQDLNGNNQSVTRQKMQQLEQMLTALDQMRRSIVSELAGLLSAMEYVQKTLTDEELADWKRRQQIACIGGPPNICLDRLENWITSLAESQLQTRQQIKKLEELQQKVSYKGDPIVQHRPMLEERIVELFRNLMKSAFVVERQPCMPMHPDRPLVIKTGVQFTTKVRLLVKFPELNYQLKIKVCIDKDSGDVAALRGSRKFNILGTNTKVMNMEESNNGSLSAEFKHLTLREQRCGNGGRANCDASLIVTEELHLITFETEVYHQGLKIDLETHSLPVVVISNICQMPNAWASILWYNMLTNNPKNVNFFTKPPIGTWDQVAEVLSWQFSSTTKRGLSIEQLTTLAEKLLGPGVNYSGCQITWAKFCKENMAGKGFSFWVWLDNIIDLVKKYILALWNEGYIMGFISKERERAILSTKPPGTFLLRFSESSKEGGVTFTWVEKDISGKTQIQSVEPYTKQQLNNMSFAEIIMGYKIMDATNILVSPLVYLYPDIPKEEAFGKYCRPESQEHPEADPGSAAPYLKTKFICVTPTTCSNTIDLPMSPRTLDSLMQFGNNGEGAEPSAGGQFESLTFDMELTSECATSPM

Q: `CC(C)(C)[Si](C)(C)O[C@@H]1COC(=O)/C1=C/C[C@@H]1[C@]2(CC[C@H]3[C@@]1(C)CCC(=O)[C@@]3(C)CO)CO2` was tested. Which pEC50 [1] did it give?
A: Its pEC50 is 5.40.

Q: What about the pEC50 [2] of the same compound?
A: The pEC50 was less than 5.00.

Q: And the pEC50 [3]?
A: The pEC50 was 5.23.

Q: What about the pEC50 [4] of the same compound?
A: Its pEC50 is less than 5.00.

Q: And the inhibition [5]?
A: Its inhibition is greater than 50%.

Q: What about the inhibition [6] of the same compound?
A: The inhibition was “Active”.

Q: And the Activity (Mus musculus [7])?
A: The Activity was “Non-Toxic”.

Q: And the Activity (Mus musculus [8])?
A: Its Activity is “Active”.

Q: What about the Activity (Mus musculus [9]) of the same compound?
A: Its Activity is “Active”.

Q: And the Activity (Mus musculus [10])?
A: Its Activity is “Active”.

Q: What about the Activity (Mus musculus [11]) of the same compound?
A: Its Activity is “Active”.

Q: And the Activity (Mus musculus [12])?
A: Its Activity is “inactive”.

Q: And the Activity (Mus musculus [13])?
A: Its Activity is “inactive”.

Q: What about the Activity (Mus musculus [14]) of the same compound?
A: The Activity was “inactive”.

Q: And the inhibition (Mus musculus [15])?
A: The inhibition was “Active”.

Q: And the Activity (Mus musculus [16])?
A: The Activity was “Active”.

Q: What about the Activity (Mus musculus [17]) of the same compound?
A: The Activity was “inactive”.

Q: And the Activity (Mus musculus [18])?
A: Its Activity is “inactive”.

Q: And the Activity (Mus musculus [19])?
A: Its Activity is “inactive”.
